# Screening results (PubChem BioAssay)
# Rows were chosen to be rich in hits. Some 0.99% of all compounds tested hit in one or more screens of this group.
# Dyrk1A ADPGlo: inhibitors of rat Dyrk1A kinase | ADP-Glo luminescence, NFATc1 peptide | inhibition, % at 12.5 µM | hit rate 0.43% among 310,000; in the data active = inhibition above about 50%;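 note: plate controls were vehicle with enzyme for no effect and no enzyme for full effect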
# GSK3A inh: human GSK-3 alpha kinase inhibition | P49840 | ADP-Glo luminescence, 60 min | inhibition, % at 10 µM | hit rate 0.1% among 320,000;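 active = more than half of replicates show inhibition above 20%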;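 note: GST-tagged GSK-3 alpha with peptide substrate and 25 µM ATP; 0% = DMSO neutral wells and 100% = GW8510 positive control wells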
# STK33 inh: blocks human STK33 kinase activity; Q9BYT3; purified STK33, MBP phosphorylation, ADP-Glo luminescence; inhibition, % at 10 µM; hit rate 0.073% among 320,000; AID 2661;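 active = inhibition at or above 25%, using the most active replicate where run in duplicate; inactive = inhibition below 25%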
# Target sequence (Q9BYT3 whole entry, looked up): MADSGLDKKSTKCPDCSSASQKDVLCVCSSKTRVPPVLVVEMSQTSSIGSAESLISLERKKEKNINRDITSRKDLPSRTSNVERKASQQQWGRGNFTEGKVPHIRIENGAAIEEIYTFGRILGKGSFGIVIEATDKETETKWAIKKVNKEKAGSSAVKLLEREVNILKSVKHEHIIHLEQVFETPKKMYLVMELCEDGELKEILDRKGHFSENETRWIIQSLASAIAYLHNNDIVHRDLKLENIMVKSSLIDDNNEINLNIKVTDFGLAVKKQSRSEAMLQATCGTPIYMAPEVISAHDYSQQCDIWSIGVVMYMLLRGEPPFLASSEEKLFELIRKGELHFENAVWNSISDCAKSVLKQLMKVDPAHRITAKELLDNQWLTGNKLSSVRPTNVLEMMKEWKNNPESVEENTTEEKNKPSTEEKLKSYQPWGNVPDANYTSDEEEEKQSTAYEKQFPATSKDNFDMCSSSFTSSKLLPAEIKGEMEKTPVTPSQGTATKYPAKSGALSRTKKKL
# GSK3B inh: human GSK3beta kinase inhibition | P49841 | GST-GSK3beta kinase, ADP-Glo luminescence, 60 min; hits give low values | activity score (negative = inhibition), % at 10 µM | hit rate 0.038% among 300,000 | AID 2097;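 active = more than half of replicate wells score below -50%, meaning over 50% inhibition versus plate controls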;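 note: 0% = median DMSO wells and -100% = median GW8510 positive control wells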
#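 Assay system: GST-fused GSK3beta enzyme, cell-free / Medium: Tris pH 7.5 buffer with MgCl2, DTT, BSA, heparin / Also added: peptide substrate plus 25 µM ATP (final) / Compound: 10 µM single point / Timing: kinase reaction with compound 60 min at room temperature / Detection: ADP-Glo luminescence / Benchmarks: DMSO neutral wells and GW8510 at 20 µM as positive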
# Arrestin-AP2 inh: inhibitors of human beta-arrestin and AP2 interaction; inhibition, % at 10 µM; AID 504490; FITC-arrestin peptide / GST-AP2 beads, flow cytometry; AP2 beta2 appendage carries R879A mutation; hit rate 0.31% among 340,000;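 active = inhibition above a set limit, near 3 SD of compounds lacking own fluorescence, cut at about 54% in these data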;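 note: plate controls were DMSO wells for no effect and 5 µM unlabelled arrestin peptide for full effect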
#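 Material – GST-tagged AP2 beta2-adaptin appendage (R879A) on 4 µm glutathione beads · Probe or stimulus – fluorescein-tagged arrestin peptide at 50 nM final · Timing – 12 min plus 1 h, RT · Detection – bead flow cytometry, FITC channel · Read-out basis – inhibition as reduced fluorescein signal on beads, percent · Medium – PBS plus Tween 20 (0.05%) and BSA (0.1%)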
# Rin1-Abl PPI inh: blocks binding of human Rin1 to Abl; P00519+Q13671; TR-FRET Rin1/Abl binding, biochemical; inhibition, % at 7.35 µM; hit rate 0.4% among 360,000; in the data active = inhibition above about 5%, passing the limit was not always enough
# Arr-AP2 CP1: inhibitors of human beta-arrestin and AP2 interaction | hit rate 2% among 1,300 | shares compounds with Arrestin-AP2 inh | inhibition, % at 10 µM | GST-AP2 beads, FITC arrestin peptide binding, flow cytometry; GST-fused beta2-adaptin appendage, R879A mutant;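 active = inhibition above a set limit, roughly 3 SD of non-fluorescent compound noise, cut at about 38% in these data; inactive = inhibition at or below that limit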;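 note: loss of bead fluorescence from 50 nM FITC arrestin peptide bound to appendage; 0% = negative control wells and 100% = excess unlabelled arrestin peptide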
# GST GSH counter: counter-screen for beta-arrestin AP2 inhibitors: GST-GSH bead binding; hit rate 2% among 1,300; inhibition, % at 10 µM; shares compounds with Arrestin-AP2 inh; GST-fluorescein binding to GSH beads, fluorescence; AID 588338;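 active = inhibition above 50%, about 3 SD of the inhibition seen with non-fluorescent compounds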;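 note: fluorescein maleimide labelled GST captured on 4 micron glutathione beads; higher means more loss of bead fluorescence from quenching or blocked binding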
# Starred values were filed as active, the others as inactive; / = no result shown.
SMILES,Dyrk1A ADPGlo,GSK3A inh,STK33 inh,GSK3B inh,Arrestin-AP2 inh,Rin1-Abl PPI inh,Arr-AP2 CP1,GST GSH counter
CCc1nc2ccc(C(=O)NCCc3ccccn3)cn2c1N(C)CCC(C)C,/,/,/,/,/,4,/,/
CCc1ccccc1NC(=O)Nc1cnccn1,4,-2,0,2,45,-1,-12,-6
CCCn1c(SCC(=O)N2CCCCC2)nnc1C(C)C,-2,0,-1,2,56*,6,-5,-1
Cc1cc(NC(=O)c2ccccc2)n(-c2nc3ccccc3[nH]2)n1,2,-1,-1,-2,17,-2,-3,-1
Cc1ccc(C(=O)Nc2ccccc2C(=O)N2CCCC(C)C2)cc1 (configuration not stated),-12,-1,0,-1,56*,2,-1,1
Cc1c(O)ccc2c(CN3CCN(Cc4ccccc4)CC3)cc(=O)oc12,6,3,0,-1,9,0,/,/
O=C(CN1CCN(C(=O)c2ccc(-c3nc4ccccc4s3)o2)CC1)Nc1ccccc1Cl,-4,/,/,/,41,3,/,/
Nn1c(SCC(=O)N2CCN(S(=O)(=O)c3ccccc3)CC2)nnc1-c1cccs1,-4,13,2,0,99*,0,-1,-12
COc1ccccc1CNC(=O)COC(=O)c1ccccc1-c1ccccc1,-3,1,/,0,11,3,/,/
COc1cc2c(cc1OC)CN(C(=O)c1ccc(Br)o1)CC2,-3,-5,5,-3,8,4,/,/
COc1ccc(Cl)cc1NS(=O)(=O)c1cccc(C(=O)NCCCN2CCOCC2)c1,/,/,/,/,/,-2,/,/
CCc1nnc(NC(=O)CCC(=O)Nc2ccc(Cl)cc2)s1,-2,2,-1,1,35,2,/,/
c1ccc(CNc2ncnc3nc[nH]c23)cc1,4,/,/,-2,-5,3,/,/
COC(=O)c1ccc(COc2ccccc2/C=N/Nc2cccc(C(=O)O)c2)cc1,-2,/,/,/,-2,-4,/,/
Cn1cc(S(=O)(=O)N2CCCC2)cc1C(=O)NCCc1ccccc1,-1,-1,-1,1,32,-1,/,/
CC(C)NC(=O)c1onc(CSc2ccc(F)cc2)c1C(=O)NC(C)C,-12,-6,-1,1,6,1,/,/
O=C(NCC1(N2CCOCC2)CCCCC1)c1cccc(S(=O)(=O)Nc2ccc(F)cc2)c1,/,-1,0,/,-8,5,-2,-1
COc1ccc(OC)c(-c2csc(NC(=O)CN3C(=O)NC4(CCCC4)C3=O)n2)c1,16,-1,-1,/,68*,3,1,-1
COc1cccc(NC(=O)c2cc(-c3ccc(C)o3)nc3ccccc23)c1,-1,0,-1,1,54*,2,-6,9
Cc1ccc(S(=O)(=O)N2CCCC(C(=O)NCC3CCCO3)C2)cc1 (configuration not stated),2,0,1,1,-5,2,/,/
COc1ccc(CCCNC(=O)C2CCC(=O)N(Cc3ccccc3F)C2)cc1 (configuration not stated),-3,5,0,0,-7,2,-13,-2
Cc1cccc2cc(/C=C3\N=C(c4ccccc4)OC3=O)c(N3CCOCC3)nc12,-4,-2,-1,1,67*,-4,14,23
Nc1c(N(C(=O)Nc2ccc(Cl)c(Cl)c2)C2CCCC2)c(=O)[nH]c(=O)n1Cc1ccccc1,-3,-1,-2,1,84*,0,3,-5
COc1ccc(C(=O)NC(=S)Nc2ccc(S(=O)(=O)Nc3cc(OC)nc(OC)n3)cc2)cc1,2,-3,0,4,56*,2,-2,-3
Cc1cc(C)cc(OCC(=O)Nc2ccc3c(c2)C(=O)c2ccccc2C3=O)c1,-1,-6,-1,3,97*,2,6,6
SMILES,Dyrk1A ADPGlo,GSK3A inh,STK33 inh,GSK3B inh,Arrestin-AP2 inh,Rin1-Abl PPI inh,Arr-AP2 CP1,GST GSH counter
Cc1ccc(C)c2sc(NC(=O)c3ccc(N4C(=O)CCC4=O)cc3)nc12,3,-6,-1,-12,8,1,/,/
Cc1cccc(CSc2nnc(-c3ccco3)o2)c1,7,3,-1,0,-11,0,/,/
CCOC(=O)C1(Cc2cccc(Cl)c2)CCCN(C(=O)c2cccnc2)C1 (configuration not stated),-2,0,1,0,9,1,/,/
O=C(COc1ccccc1Cl)N(Cc1cccs1)C1CCS(=O)(=O)C1 (configuration not stated),0,1,1,1,58*,3,19,-7
COc1cc(C(=O)Nc2cc3c(cc2N2CCCCC2)n(C)c(=O)n3C)cc(OC)c1OC,1,-1,0,5,-12,-1,4,-2
O=C(NCc1ccc(Cl)cc1)C1CCN(S(=O)(=O)c2cccc3nonc23)CC1,-1,-2,1,1,109*,-1,23,52*
CCCn1c(=O)c2[nH]cnc2n(-c2ccc(Cl)cc2)c1=O,-9,2,0,0,58*,-3,11,-9
O=C(CCc1nnc(C2CCCCC2)o1)N1CCN(C2CCCCC2)CC1,0,2,-3,2,33,-1,/,/
CCOc1ccc(C(C(=O)NC2CCCCC2)N(C(=O)c2ccco2)c2ccc(-n3cnnn3)c(C)c2)cc1 (configuration not stated),5,-1,-2,3,100*,0,-19,-4
CCCCOP(=O)(OCCCC)C1(C)CC(=O)CC(C)(C)C1 (configuration not stated),-10,/,/,/,39,7,/,/
O=C(CSCc1c(Cl)cccc1Cl)Nc1ccc2c(c1)OCO2,-3,-26,-1,0,-4,-3,/,/
CCOC(=O)C1CCN(C(=O)c2ccc(N3CCOCC3)c([N+](=O)[O-])c2)CC1,-6,-9,-1,/,64*,-1,-7,-3
COc1ccc(OC)c2c1C(=O)C(Cl)=C(Cl)C2=O,10,-1,0,-7,87*,1,72*,28
